Measurements of several laboratories.
Protocols differ between the studies behind these lines.
FGFR3: Fibroblast growth factor receptor 3 (FGFR3, Homo sapiens, UniProt P22607)
FGFR3 G697C: Fibroblast growth factor receptor 3 (FGFR3, Homo sapiens, UniProt P22607, G697C)

| Compound | target | assay | setting | quantity | value |
| --- | --- | --- | --- | --- | --- |
| N#Cc1ccc(NC(=O)Nc2ccccc2)cc1 | FGFR3 | cell-free assay, competition with immobilised ligand | 25 µM | remaining binding | 100% |
| C1=C/COCc2cc(ccc2OCCN2CCCC2)Nc2nccc(n2)-c2cccc(c2)COC/1 | FGFR3 G697C | binding | 0.1 µM | remaining binding | 100% |
| Cc1ccc(NC(=O)c2ccnc(C(F)(F)F)c2)cc1-c1cc(OCCO)nc(N2CCOCC2)c1 | FGFR3 | binding, competition with immobilised ligand | 1 µM | remaining binding | 90% |
| C=CC(=O)N1CCC([C@@H]2CCNc3c(C(N)=O)c(-c4ccc(Oc5ccccc5)cc4)nn32)CC1 | FGFR3 G697C | cell-free assay | 1 µM | inhibition | 14% |
| C#Cc1cnc(Nc2ccnc(CO)c2)nc1Nc1ccccc1S(C)(=O)=NC#N (stereo not drawn) | FGFR3 | cell-free assay | 1 µM | remaining signal | 28% |
| CO[C@@H]1[C@H](N(C)C(=O)c2ccccc2)C[C@H]2O[C@]1(C)n1c3ccccc3c3c4c(c5c6ccccc6n2c5c31)C(=O)NC4 | FGFR3 | enzyme activity, inhibitor | 1 µM | inhibition | 3% |
| C[C@H]1CC[C@H](n2c3cnccc3c3cnc(Nc4ccc5c(n4)CCN(C(=O)CO)C5)nc32)CC1 | FGFR3 | cell-free assay, competition with immobilised ligand | 1 µM | remaining binding | 100% |
| CCCCC(=O)Nc1ccc(-c2ccc3ncn(CCC)c(=O)c3c2)cn1 | FGFR3 | binding, competition with immobilised ligand | 0.5 µM | remaining binding | 96% |
| COc1ccc2oc(-c3ccc4nc(N)oc4c3)c/c(=N\c3ccccc3NC(=O)CCN)c2c1 | FGFR3 | binding | 1 µM | remaining binding | 107% |
